In ChEMBL document CHEMBL2380302, “Synthesis of 3-O-propargylated betulinic acid and its 1,2,3-triazoles as potential apoptotic agents” (Eur J Med Chem, 2013):
Calls of active or inactive are those of the source. The rule behind the calls is not given here.

Tests used:
MCF7 [1] = assay: Cytotoxicity against human MCF7 cells after 48 hrs by SRB assay; format: functional, cell-based; details: MCF7, 48 h
THP-1 [2] = assay: Cytotoxicity against human THP1 cells after 48 hrs by SRB assay; format: functional, cell-based; details: THP-1, 48 h
HEp-2 [3] = assay: Cytotoxicity against human Hep2 cells at 50 uM after 48 hrs by SRB assay; format: functional; details: HEp-2, 48 h, read-out: GI
A549 [4] = assay: Cytotoxicity against human A549 cells after 48 hrs by SRB assay; format: functional, cell-based; details: A549, 48 h
A549 [5] = assay: Cytotoxicity against human A549 cells at 30 uM after 48 hrs by SRB assay; format: functional; details: A549, 48 h, read-out: GI
HCT-15 [6] = assay: Cytotoxicity against human HCT15 cells at 30 uM after 48 hrs by SRB assay; format: functional; details: HCT-15, 48 h, read-out: GI
MCF7 [7] = assay: Cytotoxicity against human MCF7 cells at 50 uM after 48 hrs by SRB assay; format: functional; details: MCF7, 48 h, read-out: GI
DU-145 [8] = assay: Cytotoxicity against human DU145 cells at 30 uM after 48 hrs by SRB assay; format: functional; details: DU-145, 48 h, read-out: GI
HCT-15 [9] = assay: Cytotoxicity against human HCT15 cells at 10 uM after 48 hrs by SRB assay; format: functional; details: HCT-15, 48 h, read-out: GI
A549 [10] = assay: Cytotoxicity against human A549 cells at 10 uM after 48 hrs by SRB assay; format: functional; details: A549, 48 h, read-out: GI
SF-295 [11] = assay: Cytotoxicity against human SF295 cells at 50 uM after 48 hrs by SRB assay; format: functional; details: SF-295, 48 h, read-out: GI
PC-3 [12] = assay: Cytotoxicity against human PC3 cells at 10 uM after 48 hrs by SRB assay; format: functional; details: PC-3, 48 h, read-out: GI
HL-60 [13] = assay: Cytotoxicity against human HL60 cells after 48 hrs by SRB assay; format: functional, cell-based; details: HL-60, 48 h
MCF7 [14] = assay: Cytotoxicity against human MCF7 cells at 30 uM after 48 hrs by SRB assay; format: functional; details: MCF7, 48 h, read-out: GI
THP-1 [15] = assay: Cytotoxicity against human THP1 cells at 10 uM after 48 hrs by SRB assay; format: functional; details: THP-1, 48 h, read-out: GI
HL-60 [16] = assay: Cytotoxicity against human HL60 cells at 30 uM after 48 hrs by SRB assay; format: functional; details: HL-60, 48 h, read-out: GI
MCF7 [17] = assay: Cytotoxicity against human MCF7 cells at 10 uM after 48 hrs by SRB assay; format: functional; details: MCF7, 48 h, read-out: GI
SF-295 [18] = assay: Cytotoxicity against human SF295 cells at 10 uM after 48 hrs by SRB assay; format: functional; details: SF-295, 48 h, read-out: GI
PC-3 [19] = assay: Cytotoxicity against human PC3 cells at 30 uM after 48 hrs by SRB assay; format: functional; details: PC-3, 48 h, read-out: GI
HEp-2 [20] = assay: Cytotoxicity against human Hep2 cells at 10 uM after 48 hrs by SRB assay; format: functional; details: HEp-2, 48 h, read-out: GI
PC-3 [21] = assay: Cytotoxicity against human PC3 cells after 48 hrs by SRB assay; format: functional, cell-based; details: PC-3, 48 h
HL-60 [22] = assay: Cytotoxicity against human HL60 cells at 50 uM after 48 hrs by SRB assay; format: functional; details: HL-60, 48 h, read-out: GI
THP-1 [23] = assay: Cytotoxicity against human THP1 cells at 50 uM after 48 hrs by SRB assay; format: functional; details: THP-1, 48 h, read-out: GI
DU-145 [24] = assay: Cytotoxicity against human DU145 cells at 10 uM after 48 hrs by SRB assay; format: functional; details: DU-145, 48 h, read-out: GI
A549 [25] = assay: Cytotoxicity against human A549 cells at 50 uM after 48 hrs by SRB assay; format: functional; details: A549, 48 h, read-out: GI
HEp-2 [26] = assay: Cytotoxicity against human Hep2 cells after 48 hrs by SRB assay; format: functional, cell-based; details: HEp-2, 48 h
DU-145 [27] = assay: Cytotoxicity against human DU145 cells after 48 hrs by SRB assay; format: functional, cell-based; details: DU-145, 48 h
SF-295 [28] = assay: Cytotoxicity against human SF295 cells after 48 hrs by SRB assay; format: functional, cell-based; details: SF-295, 48 h
DU-145 [29] = assay: Cytotoxicity against human DU145 cells at 50 uM after 48 hrs by SRB assay; format: functional; details: DU-145, 48 h, read-out: GI
HCT-15 [30] = assay: Cytotoxicity against human HCT15 cells after 48 hrs by SRB assay; format: functional, cell-based; details: HCT-15, 48 h
PC-3 [31] = assay: Cytotoxicity against human PC3 cells at 50 uM after 48 hrs by SRB assay; format: functional; details: PC-3, 48 h, read-out: GI
HCT-15 [32] = assay: Cytotoxicity against human HCT15 cells at 50 uM after 48 hrs by SRB assay; format: functional; details: HCT-15, 48 h, read-out: GI
HEp-2 [33] = assay: Cytotoxicity against human Hep2 cells at 30 uM after 48 hrs by SRB assay; format: functional; details: HEp-2, 48 h, read-out: GI
SF-295 [34] = assay: Cytotoxicity against human SF295 cells at 30 uM after 48 hrs by SRB assay; format: functional; details: SF-295, 48 h, read-out: GI
HL-60 [35] = assay: Cytotoxicity against human HL60 cells at 10 uM after 48 hrs by SRB assay; format: functional; details: HL-60, 48 h, read-out: GI
THP-1 [36] = assay: Cytotoxicity against human THP1 cells at 30 uM after 48 hrs by SRB assay; format: functional; details: THP-1, 48 h, read-out: GI
HL-60 [37] = assay: Induction of apoptosis in human HL60 cells assessed as DNA ladder formation at 5 uM after 6 hrs by DNA agarose gel electrophoresis; format: functional, cell-based
How it was run: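 HL-60 cells (2 × 10⁶/well/2 mL) were treated at 5 µM for 6 h, then pelleted and washed in PBS. DNA was extracted with phenol:chloroform:isoamyl alcohol and ethanol-precipitated. It was run on 1% agarose in TAE at 80 V for 1.5 h.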

SMILES | IC50 (MCF7 [1]) | IC50 (THP-1 [2]) | inhibition of growth at 50 µM (HEp-2 [3]) | IC50 (A549 [4]) | inhibition of growth at 30 µM (A549 [5]) | inhibition of growth at 30 µM (HCT-15 [6]) | inhibition of growth at 50 µM (MCF7 [7]) | inhibition of growth at 30 µM (DU-145 [8]) | inhibition of growth at 10 µM (HCT-15 [9]) | inhibition of growth at 10 µM (A549 [10]) | inhibition of growth at 50 µM (SF-295 [11]) | inhibition of growth at 10 µM (PC-3 [12]) | IC50 (HL-60 [13]) | inhibition of growth at 30 µM (MCF7 [14]) | inhibition of growth at 10 µM (THP-1 [15]) | inhibition of growth at 30 µM (HL-60 [16]) | inhibition of growth at 10 µM (MCF7 [17]) | inhibition of growth at 10 µM (SF-295 [18]) | inhibition of growth at 30 µM (PC-3 [19]) | inhibition of growth at 10 µM (HEp-2 [20]) | also measured
C=C(C)[C@@H]1CC[C@]2(C(=O)O)CC[C@]3(C)[C@H](CC[C@@H]4[C@@]5(C)CC[C@H](OCc6cn(-c7ccc(C#N)cc7)nn6)C(C)(C)[C@@H]5CC[C@]43C)[C@@H]12 | 49 µM | > 50 µM | 60% | > 50 µM | 28% | 80% | 51% | 15% | 14% | 22% | 54% | 3% | 32 µM | 32% | 21% | 40% | 5% | 5% | 5% | 1% | IC50 (PC-3 [21]): > 50 µM; inhibition of growth at 50 µM (HL-60 [22]): 48%; inhibition of growth at 50 µM (THP-1 [23]): 47%; inhibition of growth at 10 µM (DU-145 [24]): 1%; inhibition of growth at 50 µM (A549 [25]): 36%; IC50 (HEp-2 [26]): 32 µM; IC50 (DU-145 [27]): > 50 µM; IC50 (SF-295 [28]): 48 µM; inhibition of growth at 50 µM (DU-145 [29]): 20%; IC50 (HCT-15 [30]): > 50 µM; inhibition of growth at 50 µM (PC-3 [31]): 42%; inhibition of growth at 50 µM (HCT-15 [32]): 39%; inhibition of growth at 30 µM (HEp-2 [33]): 49%; inhibition of growth at 30 µM (SF-295 [34]): 18%; inhibition of growth at 10 µM (HL-60 [35]): 15%; inhibition of growth at 30 µM (THP-1 [36]): 44%
C=C(C)[C@@H]1CC[C@]2(C(=O)O)CC[C@]3(C)[C@H](CC[C@@H]4[C@@]5(C)CC[C@H](OCc6cn(-c7ccc(CC#N)cc7)nn6)C(C)(C)[C@@H]5CC[C@]43C)[C@@H]12 | 12 µM | 12 µM | 71% | 25 µM | 57% | 27% | 99% | 61% | 17% | 32% | 83% | 42% | 11 µM | 98% | 43% | 96% | 42% | 44% | 48% | 45% | IC50 (PC-3 [21]): 32 µM; inhibition of growth at 50 µM (HL-60 [22]): 98%; inhibition of growth at 50 µM (THP-1 [23]): 96%; inhibition of growth at 10 µM (DU-145 [24]): 30%; inhibition of growth at 50 µM (A549 [25]): 60%; IC50 (HEp-2 [26]): 13 µM; IC50 (DU-145 [27]): 23 µM; IC50 (SF-295 [28]): 13 µM; inhibition of growth at 50 µM (DU-145 [29]): 68%; IC50 (HCT-15 [30]): 46 µM; inhibition of growth at 50 µM (PC-3 [31]): 64%; inhibition of growth at 50 µM (HCT-15 [32]): 56%; inhibition of growth at 30 µM (HEp-2 [33]): 69%; inhibition of growth at 30 µM (SF-295 [34]): 81%; inhibition of growth at 10 µM (HL-60 [35]): 46%; inhibition of growth at 30 µM (THP-1 [36]): 95%
CC[C@@]1(O)C(=O)OCc2c1cc1n(c2=O)Cc2cc3ccccc3nc2-1 | – | – | – | – | – | – | – | – | – | – | – | – | – | – | – | – | – | – | – | – | Activity (HL-60 [37]): Active
